{
  "source": "PubChem BioAssay AID602232",
  "about": "(The Scripps Research Institute Molecular Screening Center, 2012)",
  "note": "Values without a mark were called inactive. The source made the active and inactive calls.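 The calls were made as follows: active = normalized ATPase activity over 10% above control, with a t-test p below 0.05 against the vehicle group; inactive = the rest.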",
  "data": [
    {"assay": "increase of myofibrillar ATP hydrolysis – biochemical, absorbance, porcine cardiac myofibrils, powder samples, mechanism study for cardiac RTF activator project (AID 602232)", "settings": "phosphate absorbance 660 nm, at 10 µM, active compounds read high", "summary_of_the_method": "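Replication – Quintuplicate wells · Medium – pCa buffer, pH 7.0, with EGTA and NTA, EC50 calcium level · Timing – 5 min pre-exposure, 7 min reaction, 25 °C · Measure – mean compound-well ATPase activity as ratio to mean DMSO wells · Signal – Fiske-Subbarow colorimetry of released phosphate after TCA stop, 660 nm · Benchmarks – DMSO vehicle wells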", "values": [
      {"smiles": "CCOC(=O)c1cc2n(c1N)-c1ccccc1C2=O", "normalized ATPase activity": 1.03},
      {"smiles": "CN1CCN(CCCN2c3ccccc3Sc3ccc(C(F)(F)F)cc32)CC1", "normalized ATPase activity": 0.986},
      {"smiles": "CCN(CC)c1ccc(/C=C2\\SC(N)=NC2=O)cc1", "normalized ATPase activity": 0.992},
      {"smiles": "CCN1C(=O)/C(=C/C=C2/SCCN2C)SC1=S", "normalized ATPase activity": 1.07},
      {"smiles": "COc1ccc(OC)c(/C=C2\\N=C(c3ccccc3)OC2=O)c1", "normalized ATPase activity": 1.03},
      {"smiles": "CCOC(=O)c1sc(N)c(C#N)c1COC(=O)CNC(=O)c1cc(OC)c(OC)c(OC)c1", "normalized ATPase activity": "1.11 (active)"},
      {"smiles": "CCCN1CCc2c(sc(NC(=S)NC(=O)c3ccccc3)c2C#N)C1", "normalized ATPase activity": 0.984},
      {"smiles": "COc1ccccc1NS(=O)(=O)c1cc([N+](=O)[O-])ccc1N/N=C/c1c(C)[nH]c2ccccc12", "normalized ATPase activity": 1.08},
      {"smiles": "CCN1C(=O)/C(=C/N2CCc3ccccc32)SC1=S", "normalized ATPase activity": 0.984},
      {"smiles": "CCN(CC)c1ccc(/C=c2\\sc3nc4ccccc4n3c2=O)c(O)c1", "normalized ATPase activity": 0.988},
      {"smiles": "CC(C)COCC(CN(Cc1ccccc1)c1ccccc1)N1CCCC1", "note": "(stereo not given)", "normalized ATPase activity": 1.05},
      {"smiles": "Cc1ccc(/C=C2\\Oc3c(ccc(O)c3CN3CCN(CCO)CC3)C2=O)cc1", "normalized ATPase activity": 0.928},
      {"smiles": "Cc1cccn2c(=O)c(/C=C3\\SC(=S)N(CC(C)C)C3=O)c(NCCCOC(C)C)nc12", "normalized ATPase activity": "1.11 (active)"},
      {"smiles": "COc1ccc(-c2nc3ccc(C4=NNC(=O)CC4C)cc3[nH]2)cc1", "note": "(stereo not given)", "normalized ATPase activity": 1.05},
      {"smiles": "S=C(Nc1ccc(N2CCOCC2)cc1)Nc1ccc2nc(-c3ccco3)c(-c3ccco3)nc2c1", "normalized ATPase activity": 1.06}
    ]}
  ]
}
